From ChEMBL document CHEMBL1671691 (Antimicrob Agents Chemother, 2010)

How the values were obtained:
Influenza A virus [1] = assay: Antiviral activity against sInfluenza A virus (A/California/04/2009(H1N1)) infected in MDCK cells from Mill Hill assessed as log reduction in viral titer at 42.7 uM after 24 hrs by immunofluorescent assay; format: functional
In short: (§1)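 MDCK cells (ATCC or Mill Hill) infected with 2009 pandemic H1N1 at MOI ~0.01, 1 h adsorption at 4°C, washed. DMEM with 2 μg/ml TPCK-trypsin plus drug for 24 h at 37°C. Supernatants titrated on MDCK cells by focus formation: methanol/acetic acid fixation, anti-nucleoprotein MAbs, FITC secondary, foci counted. Titre as log10 FFU per 100 μl; detection limit <10 FFU; quadruplicate wells.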

Influenza A virus [2] = assay: Antiviral activity against Influenza A virus (A/Mexico/4604/2009(H1N1)) infected in MDCK cells from Mill Hill assessed as log reduction in viral titer at 42.7 uM after 24 hrs by immunofluorescent assay; format: functional
In short: (§2)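 Yield reduction in MDCK-ATCC or MDCK-Mill Hill cells infected at MOI ∼0.01. Adsorption 1 h at 4°C, washed, then DMEM with 2 μg/ml TPCK-trypsin and drug. At 24 h, supernatants were titrated by immunofluorescent focus assay on MDCK cells with anti-NP monoclonals and FITC secondary. Titres as log10 FFU per 100 μl; detection limit <10 FFU. Quadruplicate, mean ± SD.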

Influenza A virus [3] = assay: Antiviral activity against sInfluenza A virus (A/Washington/29/2009(H1N1)) infected in MDCK cells from Mill Hill assessed as log reduction in viral titer at 42.7 uM after 24 hrs by immunofluorescent assay; format: functional, Influenza A virus (A/Washington/29/2009(H1N1)); in short: as §1
Influenza A virus [4] = assay: Antiviral activity against Influenza A virus (A/Illinois/10/2009(H1N1)) infected in MDCK cells from Mill Hill assessed as log reduction in viral titer at 42.7 uM after 24 hrs by immunofluorescent assay; format: functional; in short: as §2
Influenza A virus [5] = assay: Antiviral activity against sInfluenza A virus (A/California/04/2009(H1N1)) infected in MDCK cells from ATCC assessed as log reduction in viral titer at 128 uM after 24 hrs by immunofluorescent assay; format: functional; in short: as §1
Influenza A virus [6] = assay: Antiviral activity against Influenza A virus (A/Mexico/4604/2009(H1N1)) infected in MDCK cells from ATCC assessed as log reduction in viral titer at 128 uM after 24 hrs by immunofluorescent assay; format: functional; in short: as §2
Influenza A virus [7] = assay: Antiviral activity against sInfluenza A virus (A/Washington/29/2009(H1N1)) infected in MDCK cells from ATCC assessed as log reduction in viral titer at 128 uM after 24 hrs by immunofluorescent assay; format: functional, Influenza A virus (A/Washington/29/2009(H1N1)); in short: as §1
Influenza A virus [8] = assay: Antiviral activity against Influenza A virus (A/Illinois/10/2009(H1N1)) infected in MDCK cells from ATCC assessed as log reduction in viral titer at 128 uM after 24 hrs by immunofluorescent assay; format: functional; in short: as §2
Influenza A virus [9] = assay: Antiviral activity against Influenza A virus (A/California/04/2009(H1N1)) infected in MDCK cells from Mill Hill assessed as log reduction in viral titer at 128 uM after 24 hrs by immunofluorescent assay; format: functional; in short: as §2
Influenza A virus [10] = assay: Antiviral activity against Influenza A virus (A/Mexico/4604/2009(H1N1)) infected in MDCK cells from Mill Hill assessed as log reduction in viral titer at 128 uM after 24 hrs by immunofluorescent assay; format: functional; in short: as §2
Influenza A virus [11] = assay: Antiviral activity against Influenza A virus (A/Washington/29/2009(H1N1)) infected in MDCK cells from Mill Hill assessed as log reduction in viral titer at 128 uM after 24 hrs by immunofluorescent assay; format: functional; in short: as §2
Influenza A virus [12] = assay: Antiviral activity against Influenza A virus (A/Illinois/10/2009(H1N1)) infected in MDCK cells from Mill Hill assessed as log reduction in viral titer at 128 uM after 24 hrs by immunofluorescent assay; format: functional; in short: as §2
Influenza A virus [13] = assay: Antiviral activity against Influenza A virus (A/California/04/2009(H1N1)) infected in MDCK cells from ATCC assessed as inhibition of viral replication after 3 days by microscopic analysis using crystal violet stain; format: functional
In short: (§3)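 Confluent MDCK-ATCC monolayers infected with virus diluted to give 15–45 plaques/well. Adsorption 1 h at 37°C without drug, then washed. Overlaid with 0.8% agarose in MEM containing drug plus TPCK-trypsin: 3 μg/ml for seasonal viruses, 2 μg/ml for 2009 A(H1N1). Incubated 3 days at 37°C, 5% CO2. Ethanol-fixed, crystal violet-stained, plaques counted. EC50 by curve fit; duplicates on three occasions, mean ± SD.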

Influenza A virus [14] = assay: Antiviral activity against Influenza A virus (A/Mexico/4604/2009(H1N1)) infected in MDCK cells from ATCC assessed as inhibition of viral replication after 3 days by microscopic analysis using crystal violet stain; format: functional; in short: as §3
Influenza A virus [15] = assay: Antiviral activity against Influenza A virus (A/California/04/2009(H1N1)) infected in MDCK cells from Mill Hill assessed as inhibition of viral replication after 3 days by microscopic analysis using crystal violet stain; format: functional
Influenza A virus [16] = assay: Antiviral activity against Influenza A virus (A/Mexico/4604/2009(H1N1)) infected in MDCK cells from Mill Hill assessed as inhibition of viral replication after 3 days by microscopic analysis using crystal violet stain; format: functional
Influenza A virus [17] = assay: Antiviral activity against adamantane-, oseltamivir-, zanamivir-susceptible Influenza A virus (A/Georgia/17/2006(H1N1)) infected in MDCK cells assessed as inhibition of viral replication after 3 days by microscopic analysis using crystal violet stain; format: functional, organism-based; conditions: 72 h; in short: as §3
Influenza A virus [18] = assay: microbe, parasite or virus in culture; conditions: MDCK, 72 h
Influenza A virus [19] = assay: microbe, parasite or virus in culture; conditions: MDCK, 72 h; remark: listed apart in the source
Influenza A virus [20] = assay: microbe, parasite or virus in culture; conditions: (A/duck/Vietnam/NCVD93/2007 clade 2.3.4 (H5N1)), MDCK, 72 h
Influenza A virus [21] = assay: microbe, parasite or virus in culture; conditions: (A/turkey/VA/4529/2002 (H7N2)), MDCK, 72 h
Influenza A virus [22] = assay: microbe, parasite or virus in culture; conditions: MDCK, 72 h; remark: listed apart in the source
Influenza A virus [23] = assay: microbe, parasite or virus in culture; conditions: (A/Ecuador/5179/2008(H1N1)), MDCK, 72 h
Influenza A virus [24] = assay: microbe, parasite or virus in culture; conditions: (A/Brazil/1067/2008(H1N1)), MDCK, 72 h
Influenza A virus [25] = assay: microbe, parasite or virus in culture; conditions: (A/Swine/South Dakota/03/2008(H1N1)), MDCK, 72 h

NC(=O)c1nc(F)cnc1O [FAVIPIRAVIR]
log10FFU (Influenza A virus [1]): <1 | log10FFU (Influenza A virus [2]): 2.1 | log10FFU (Influenza A virus [3]): 1.5 | log10FFU (Influenza A virus [4]): 1.7 | log10FFU (Influenza A virus [5]): <1 | log10FFU (Influenza A virus [6]): <1 | log10FFU (Influenza A virus [7]): 1 | log10FFU (Influenza A virus [8]): <1 | log10FFU (Influenza A virus [9]): <1 | log10FFU (Influenza A virus [10]): <1 | log10FFU (Influenza A virus [11]): <1 | log10FFU (Influenza A virus [12]): <1 | log10FFU (Influenza A virus [13]): 0.48 | log10FFU (Influenza A virus [14]): 0.35 | log10FFU (Influenza A virus [15]): 3.75 | log10FFU (Influenza A virus [16]): 36.16 | EC50 (Influenza A virus [17]): 1460 nM | EC50 (Influenza A virus [18]): 380 nM | EC50 (Influenza A virus [19]): 960 nM | EC50 (Influenza A virus [20]): 1590 nM | EC50 (Influenza A virus [21]): 1530 nM | EC50 (Influenza A virus [22]): 3630 nM | EC50 (Influenza A virus [23]): 2480 nM | EC50 (Influenza A virus [24]): 1850 nM | EC50 (Influenza A virus [25]): 830 nM
